{
  "source": "ChEMBL document CHEMBL1157775",
  "about": "“Novel hexahydropyrrolo[3,4-c]pyrrole CCR5 antagonists” (Bioorg Med Chem Lett, 2010)",
  "data": [
    {"system": "Human immunodeficiency virus 1", "assay": "Antiviral activity against HIV1 NL4-3 infected in human JC53-BL cells assessed as luciferase activity after 3 days post infection", "assay_type": "functional, organism-based", "details": "Human immunodeficiency virus 1, NL4-3, JC53BL, 72 h", "method_in_brief": "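Pseudotyped virus in culture supernatant was harvested after 2 days. It was used to infect JC53-BL reporter cells. Luciferase reporter activity was read 3 days post-infection. IC50 in nM is reported as the mean of two experiments.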", "units": {"IC50": "nM"}, "values": [
      {"compound": "Cc1cccc(C)c1C(=O)N1C[C@H]2CN(CC[C@H](NC(=O)C3CCCCC3)c3ccccc3)C[C@H]2C1", "IC50": 30},
      {"compound": "Cc1cccc(C)c1C(=O)N1C[C@H]2CN(CC[C@H](NC(=O)C3CCC(F)(F)CC3)c3ccccc3)C[C@H]2C1", "IC50": 9},
      {"compound": "Cc1cccc(C)c1C(=O)N1C[C@H]2CN(CC[C@H](NC(=O)c3ccccc3)c3ccccc3)C[C@H]2C1", "IC50": 124},
      {"compound": "Cc1cccc(C)c1C(=O)N1C[C@H]2CN(CC[C@H](NC(=O)C3CCC3)c3ccccc3)C[C@H]2C1", "IC50": 39},
      {"compound": "O=C(N[C@@H](CCN1C[C@@H]2CN(C(=O)c3c(Cl)cccc3Cl)C[C@@H]2C1)c1ccccc1)C1CCCC1", "IC50": 92},
      {"compound": "Cc1cc(F)cc(C)c1C(=O)N1C[C@H]2CN(CC[C@H](NC(=O)C3CCCC3)c3ccccc3)C[C@H]2C1", "IC50": 3},
      {"compound": "Cc1ncnc(C)c1C(=O)N1C[C@H]2CN(CC[C@H](NC(=O)CC3CCC(F)(F)CC3)c3ccccc3)C[C@H]2C1", "IC50": 6},
      {"compound": "Cc1cccc(C)c1C(=O)N1C[C@H]2CN(CC[C@H](NC(=O)c3ccoc3)c3ccccc3)C[C@H]2C1", "IC50": 85},
      {"compound": "Cc1cccc(C)c1C(=O)N1C[C@H]2CN(CC[C@H](NC(=O)C3CCOC3)c3ccccc3)C[C@H]2C1", "note": "(some centres undefined)", "IC50": 101},
      {"compound": "Cc1ncnc(C)c1C(=O)N1C[C@H]2CN(CC[C@H](NC(=O)CC3CCC(F)(F)CC3)c3cccc(F)c3)C[C@H]2C1", "IC50": 1.1},
      {"compound": "Cc1ncnc(C)c1C(=O)N1C[C@H]2CN(CC[C@H](NC(=O)CC3CC(F)(F)C3)c3cc(F)cc(F)c3)C[C@H]2C1", "IC50": 41},
      {"compound": "Cc1ncnc(C)c1C(=O)N1C[C@H]2CN(CC[C@H](NC(=O)CC3CC(F)(F)C3)c3cccc(C#N)c3)C[C@H]2C1", "IC50": 203},
      {"compound": "CCO/N=C(\\c1ccc(Br)cc1)C1CCN(C2(C)CCN(C(=O)c3c(C)cccc3C)CC2)CC1", "IC50": 4},
      {"compound": "Cc1nnc(C(C)C)n1[C@H]1C[C@H]2CC[C@@H](C1)N2CC[C@H](NC(=O)C1CCC(F)(F)CC1)c1ccccc1", "note": "[MARAVIROC]", "IC50": 3}
    ]},
    {"system": "not listed separately", "assay": "Clearance in dog at 1 mg/kg, iv", "assay_type": "ADME, organism-based, Canis lupus familiaris", "set-up": "dose 1 mg/kg, route intravenous", "details": "in vivo", "method_in_brief": "(§1)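 Dog PK. Single IV dose of 1 mg/kg, then an oral dose of 10 mg/kg; one case used 1 mg/kg both IV and PO. AUC and %F were determined after the oral dose. Clearance (ml/min/kg) was determined from the IV dose.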", "units": {"clearance": "mL/min/kg"}, "values": [
      {"compound": "Cc1ncnc(C)c1C(=O)N1C[C@H]2CN(CC[C@H](NC(=O)CC3CCC(F)(F)CC3)c3ccccc3)C[C@H]2C1", "clearance": 44}
    ]},
    {"system": "not listed separately", "assay": "AUC in dog at 10 mg/kg, po", "assay_type": "ADME, organism-based, Canis lupus familiaris", "set-up": "dose 10 mg/kg, route oral", "details": "plasma", "method_in_brief": "as §1", "units": {"AUC": "ng·h/mL"}, "values": [
      {"compound": "Cc1ncnc(C)c1C(=O)N1C[C@H]2CN(CC[C@H](NC(=O)CC3CCC(F)(F)CC3)c3ccccc3)C[C@H]2C1", "AUC": 4210}
    ]},
    {"system": "not listed separately", "assay": "Oral bioavailability in dog at 10 mg/kg", "assay_type": "ADME, organism-based, Canis lupus familiaris", "details": "in vivo", "method_in_brief": "as §1", "units": {"bioavailability": "%"}, "values": [
      {"compound": "Cc1ncnc(C)c1C(=O)N1C[C@H]2CN(CC[C@H](NC(=O)CC3CCC(F)(F)CC3)c3ccccc3)C[C@H]2C1", "bioavailability": 103}
    ]},
    {"system": "not listed separately", "assay": "Intrinsic clearance in human liver microsomes assessed per mg of protein", "assay_type": "ADME, Microsome", "details": "not given", "method_in_brief": "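Human liver microsomes. Intrinsic clearance is expressed as µl/min/mg protein.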", "units": {"microsomal CLint": "µL/min/mg"}, "values": [
      {"compound": "O=C(N[C@@H](CCN1C[C@@H]2CN(C(=O)c3c(Cl)cccc3Cl)C[C@@H]2C1)c1ccccc1)C1CCCC1", "microsomal CLint": 389},
      {"compound": "Cc1cc(F)cc(C)c1C(=O)N1C[C@H]2CN(CC[C@H](NC(=O)C3CCCC3)c3ccccc3)C[C@H]2C1", "microsomal CLint": 236},
      {"compound": "Cc1ncnc(C)c1C(=O)N1C[C@H]2CN(CC[C@H](NC(=O)CC3CCC(F)(F)CC3)c3ccccc3)C[C@H]2C1", "microsomal CLint": 83},
      {"compound": "Cc1ncnc(C)c1C(=O)N1C[C@H]2CN(CC[C@H](NC(=O)CC3CCC(F)(F)CC3)c3cccc(F)c3)C[C@H]2C1", "microsomal CLint": 113},
      {"compound": "Cc1ncnc(C)c1C(=O)N1C[C@H]2CN(CC[C@H](NC(=O)CC3CC(F)(F)C3)c3cc(F)cc(F)c3)C[C@H]2C1", "microsomal CLint": 45},
      {"compound": "Cc1ncnc(C)c1C(=O)N1C[C@H]2CN(CC[C@H](NC(=O)CC3CC(F)(F)C3)c3cccc(C#N)c3)C[C@H]2C1", "microsomal CLint": 30}
    ]},
    {"system": "not listed separately", "assay": "Intrinsic clearance in rat liver microsomes assessed per mg of protein", "assay_type": "ADME, Microsome", "details": "not given", "method_in_brief": "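Rat liver microsomes. Intrinsic clearance is expressed per mg protein. Values ≥90 µl/min were taken as high clearance.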", "units": {"microsomal CLint": "µL/min/mg"}, "values": [
      {"compound": "Cc1cc(F)cc(C)c1C(=O)N1C[C@H]2CN(CC[C@H](NC(=O)C3CCCC3)c3ccccc3)C[C@H]2C1", "microsomal CLint": 517},
      {"compound": "Cc1ncnc(C)c1C(=O)N1C[C@H]2CN(CC[C@H](NC(=O)CC3CCC(F)(F)CC3)c3ccccc3)C[C@H]2C1", "microsomal CLint": 46},
      {"compound": "Cc1ncnc(C)c1C(=O)N1C[C@H]2CN(CC[C@H](NC(=O)CC3CCC(F)(F)CC3)c3cccc(F)c3)C[C@H]2C1", "microsomal CLint": 24},
      {"compound": "Cc1ncnc(C)c1C(=O)N1C[C@H]2CN(CC[C@H](NC(=O)CC3CC(F)(F)C3)c3cccc(C#N)c3)C[C@H]2C1", "microsomal CLint": 31}
    ]},
    {"molecular_target": "C-C chemokine receptor type 5 (Homo sapiens, UniProt P51681)", "sequence (P51681 whole entry)": "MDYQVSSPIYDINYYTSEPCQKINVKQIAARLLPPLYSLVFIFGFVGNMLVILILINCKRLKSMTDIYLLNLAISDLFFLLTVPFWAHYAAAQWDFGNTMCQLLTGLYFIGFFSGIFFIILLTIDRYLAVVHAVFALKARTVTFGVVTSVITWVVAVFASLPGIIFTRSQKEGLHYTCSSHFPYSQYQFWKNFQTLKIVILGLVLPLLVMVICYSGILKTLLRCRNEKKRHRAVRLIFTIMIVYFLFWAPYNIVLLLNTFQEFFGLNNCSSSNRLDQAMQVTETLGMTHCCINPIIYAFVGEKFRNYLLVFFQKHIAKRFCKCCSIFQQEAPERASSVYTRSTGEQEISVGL", "assay": "Binding affinity at CCR5 receptor by radiolabeled RANTES binding assay", "details": "not given", "units": {"IC50": "nM"}, "values": [
      {"compound": "Cc1cccc(C)c1C(=O)N1C[C@H]2CN(CC[C@H](NC(=O)C3CCCCC3)c3ccccc3)C[C@H]2C1", "IC50": 3},
      {"compound": "Cc1cccc(C)c1C(=O)N1C[C@H]2CN(CC[C@H](NC(=O)C3CCC(F)(F)CC3)c3ccccc3)C[C@H]2C1", "IC50": 4},
      {"compound": "Cc1cccc(C)c1C(=O)N1C[C@H]2CN(CC[C@H](NC(=O)c3ccccc3)c3ccccc3)C[C@H]2C1", "IC50": 8},
      {"compound": "Cc1cccc(C)c1C(=O)N1C[C@H]2CN(CC[C@H](NC(=O)C3CCC3)c3ccccc3)C[C@H]2C1", "IC50": 7},
      {"compound": "O=C(N[C@@H](CCN1C[C@@H]2CN(C(=O)c3c(Cl)cccc3Cl)C[C@@H]2C1)c1ccccc1)C1CCCC1", "IC50": 14},
      {"compound": "Cc1cc(F)cc(C)c1C(=O)N1C[C@H]2CN(CC[C@H](NC(=O)C3CCCC3)c3ccccc3)C[C@H]2C1", "IC50": 6},
      {"compound": "Cc1ncnc(C)c1C(=O)N1C[C@H]2CN(CC[C@H](NC(=O)CC3CCC(F)(F)CC3)c3ccccc3)C[C@H]2C1", "IC50": 27},
      {"compound": "Cc1cccc(C)c1C(=O)N1C[C@H]2CN(CC[C@H](NC(=O)c3ccoc3)c3ccccc3)C[C@H]2C1", "IC50": 18},
      {"compound": "Cc1cccc(C)c1C(=O)N1C[C@H]2CN(CC[C@H](NC(=O)C3CCOC3)c3ccccc3)C[C@H]2C1", "note": "(some centres undefined)", "IC50": 15},
      {"compound": "Cc1ncnc(C)c1C(=O)N1C[C@H]2CN(CC[C@H](NC(=O)CC3CCC(F)(F)CC3)c3cccc(F)c3)C[C@H]2C1", "IC50": 12},
      {"compound": "Cc1ncnc(C)c1C(=O)N1C[C@H]2CN(CC[C@H](NC(=O)CC3CC(F)(F)C3)c3cc(F)cc(F)c3)C[C@H]2C1", "IC50": 30},
      {"compound": "Cc1ncnc(C)c1C(=O)N1C[C@H]2CN(CC[C@H](NC(=O)CC3CC(F)(F)C3)c3cccc(C#N)c3)C[C@H]2C1", "IC50": 34},
      {"compound": "CCO/N=C(\\c1ccc(Br)cc1)C1CCN(C2(C)CCN(C(=O)c3c(C)cccc3C)CC2)CC1", "IC50": 6}
    ]},
    {"system": "not listed separately", "assay": "Intrinsic clearance in dog liver microsomes assessed per mg of protein", "assay_type": "ADME, Canis lupus familiaris, Microsome", "details": "not given", "units": {"microsomal CLint": "µL/min/mg"}, "values": [
      {"compound": "Cc1ncnc(C)c1C(=O)N1C[C@H]2CN(CC[C@H](NC(=O)CC3CCC(F)(F)CC3)c3ccccc3)C[C@H]2C1", "microsomal CLint": 30}
    ]},
    {"system": "not listed separately", "assay": "Clearance in rat at 1 mg/kg, iv", "assay_type": "ADME, organism-based", "set-up": "dose 1 mg/kg, route intravenous", "details": "in vivo", "method_in_brief": "(§2)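 Rat PK. Single IV dose of 1 mg/kg and oral dose of 10 mg/kg. Oral AUC (ng·h/mL) and %F were derived from the PO arm. Clearance (mL/min/kg) was taken from the IV arm.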", "units": {"clearance": "mL/min/kg"}, "values": [
      {"compound": "Cc1ncnc(C)c1C(=O)N1C[C@H]2CN(CC[C@H](NC(=O)CC3CCC(F)(F)CC3)c3ccccc3)C[C@H]2C1", "clearance": 99}
    ]},
    {"system": "not listed separately", "assay": "AUC in rat at 10 mg/kg, po", "assay_type": "ADME, organism-based", "set-up": "dose 10 mg/kg, route oral", "details": "plasma", "method_in_brief": "as §2", "units": {"AUC": "ng·h/mL"}, "values": [
      {"compound": "Cc1ncnc(C)c1C(=O)N1C[C@H]2CN(CC[C@H](NC(=O)CC3CCC(F)(F)CC3)c3ccccc3)C[C@H]2C1", "AUC": 215}
    ]},
    {"system": "not listed separately", "assay": "Oral bioavailability in rat at 10 mg/kg", "assay_type": "ADME, organism-based", "details": "in vivo", "method_in_brief": "as §2", "units": {"bioavailability": "%"}, "values": [
      {"compound": "Cc1ncnc(C)c1C(=O)N1C[C@H]2CN(CC[C@H](NC(=O)CC3CCC(F)(F)CC3)c3ccccc3)C[C@H]2C1", "bioavailability": 15}
    ]}
  ]
}
